From ChEMBL document CHEMBL3272141, “Potential long-acting anticonvulsants. 2. Synthesis and activity of succinimides containing an alkylating group on nitrogen or at the 3 position” (J Med Chem, 1977)
Calls of active or inactive are those of the source. The rule behind the calls is not given here.

Columns and labels:
[1] = tested on: Mus musculus; assay: Anticonvulsant activity against metrazole-induced seizures in Carworth Farms No.1 mouse up to 300 mg/kg; type: functional, organism-based; design: dose 300 mg/kg
Method in brief: (§1)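 Male Carworth Farms No. 1 mice were used, with the highest dose tested being 300 mg/kg.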

[2] = tested on: Mus musculus; assay: Anticonvulsant activity against maximal electroshock-induced seizures in Carworth Farms No.1 mouse up to 300 mg/kg; type: functional, organism-based; design: dose 300 mg/kg; method in brief: as §1

Row | SMILES | Activity [1] | Activity [2]
1 | O=C1CC(c2ccccc2)C(=O)N1CCc1ccc(N2C(=O)C=CC2=O)cc1 (stereo not drawn) | inactive | inactive
2 | N#CCN1C(=O)CC(c2ccccc2)C1=O (stereo not drawn) | inactive | inactive
3 | O=C1CC(c2ccccc2)C(=O)N1CCc1ccccc1 (stereo not drawn) | inactive | inactive
4 | O=C(O)/C=C\C(=O)NCCN1C(=O)CC(c2ccccc2)C1=O (stereo not drawn) | inactive | inactive
5 | O=C1C=CC(=O)N1CCN1C(=O)CC(c2ccccc2)C1=O (stereo not drawn) | inactive | inactive
6 | O=C(CCl)NCCN1C(=O)CC(c2ccccc2)C1=O (stereo not drawn) | inactive | inactive
7 | O=C(CCl)N1C(=O)CC(c2ccccc2)C1=O (stereo not drawn) | inactive | inactive
8 | O=C(CCl)Nc1ccc(CCN2C(=O)CC(c3ccccc3)C2=O)cc1 (stereo not drawn) | inactive | inactive
9 | NCCN1C(=O)CC(c2ccccc2)C1=O (stereo not drawn) | inactive | inactive
10 | Nc1ccc(CCN2C(=O)CC(c3ccccc3)C2=O)cc1 (stereo not drawn) | inactive | inactive
11 | CN1C(=O)C(CCNC(=O)CCl)C(C)(c2ccccc2)C1=O (stereo not drawn) | inactive | inactive
12 | O=C(O)/C=C\C(=O)Nc1ccc(CCN2C(=O)CC(c3ccccc3)C2=O)cc1 (stereo not drawn) | inactive | inactive
13 | O=C(CCl)NCCCN1C(=O)CC(CCCNC(=O)CCl)(c2ccccc2)C1=O (stereo not drawn) | inactive | inactive
14 | CC(=O)Nc1ccc(CCN2C(=O)CC(c3ccccc3)C2=O)cc1 (stereo not drawn) | inactive | inactive
